Test results reported in PMC8504815 (Clinical and Translational Science, 2021).
“Also recorded” adds a separate entry of the source.

Experiments:
Safety and tolerability = type: in vivo, human; conditions: for dose-limiting toxicity: up to highest dose tested
[1] = Blood pharmacokinetics, multiple ascending dose; type: in vivo, human; conditions: for CLss/F: apparent total body clearance from blood at steady state; for CLss/F / AUC(0-t) / Cmax: mean (SD); for half-life: terminal half-life; for half-life / Tmax: median (minimum-maximum)
In short: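 Fasted healthy subjects with asymptomatic atopic diathesis were randomized 3:1 to oral drug or placebo, q.d. or b.i.d., through day 12. Blood was sampled predose and to 24 h on day 1 (b.i.d. to 12 h), then at trough and 2 h postdose. Urine was also collected. Assay was LC-MS/MS. Log Cmax/AUC was regressed on log dose (slope, 90% CI).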

Food effect = type: in vivo, human; conditions: for MRT: mean (SD)
[2] = statement in discussion, no value or reference printed; cited from earlier work
skin prick test wheal = assay: Skin prick test; type: in vivo, human; conditions: MAD
In short: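 MAD subjects with atopic diathesis had skin prick tests to known allergens from 7 undiluted allergens (pollens, house dust mite, cat and horse dander). Tests were done at day −1, day 1 predose/2/8 h, day 2 predose and day 12 predose/8/24/96 h. Wheal diameter was the mean of the longest and perpendicular diameters. The predose average (day −1 and day 1) was compared with the average of all 7 postdose tests.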

basophils [3] = assay: Basophil activation; type: in vivo, human; conditions: for trough inhibition of CD203c: day 12; for inhibition of CD203c+ basophils, peak: 8 h on day 1
In short: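 Heparinized whole blood was drawn at set timepoints from MAD subjects (healthy, asymptomatic atopic diathesis; oral q.d. or b.i.d.). It was stimulated ex vivo with anti-IgE for 25 minutes at 37°C/5% CO₂. CD63+ and CD203c+ basophils were counted as a percentage by flow cytometry and expressed as % inhibition versus baseline. Subjects with baseline CD63+ stimulation below 10% were excluded.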

BTK = BTK (Homo sapiens, UniProt Q06187); assay: BTK occupancy in blood; type: in vivo
Chain of BTK (Q06187 whole entry): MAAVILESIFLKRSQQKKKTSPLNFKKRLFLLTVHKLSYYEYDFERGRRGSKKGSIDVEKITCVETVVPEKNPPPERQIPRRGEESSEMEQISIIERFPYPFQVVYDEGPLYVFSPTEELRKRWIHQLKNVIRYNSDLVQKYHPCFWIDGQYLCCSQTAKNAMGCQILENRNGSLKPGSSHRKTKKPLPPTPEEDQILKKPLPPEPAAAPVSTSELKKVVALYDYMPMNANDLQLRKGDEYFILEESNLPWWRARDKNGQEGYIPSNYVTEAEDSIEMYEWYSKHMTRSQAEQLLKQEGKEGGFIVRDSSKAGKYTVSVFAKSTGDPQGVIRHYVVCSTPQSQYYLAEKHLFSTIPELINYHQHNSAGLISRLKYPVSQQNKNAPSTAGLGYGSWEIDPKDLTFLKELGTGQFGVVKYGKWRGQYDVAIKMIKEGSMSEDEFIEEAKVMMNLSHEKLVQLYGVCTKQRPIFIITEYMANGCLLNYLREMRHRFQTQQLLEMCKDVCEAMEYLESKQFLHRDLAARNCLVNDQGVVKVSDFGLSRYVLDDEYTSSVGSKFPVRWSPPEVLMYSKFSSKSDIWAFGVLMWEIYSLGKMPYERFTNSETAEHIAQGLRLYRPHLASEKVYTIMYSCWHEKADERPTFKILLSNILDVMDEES

[4] = Blood pharmacokinetics, single ascending dose; type: in vivo, human
In short: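 Ten cohorts of 8 healthy adults aged 18–65 were randomized 3:1 to one fasted oral dose (0.5–600 mg) or placebo, double-blind. Blood was taken predose and at protocol timepoints up to day 8, and drug was measured by validated LC-MS/MS. Dose proportionality used regression of log Cmax and AUC on log dose, giving the slope with 90% CI.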

basophils [5] = conditions: doses >=200 mg; not sustained beyond; cited from earlier work
[6] = human, whole blood, oral, 100 mg, MAD 100 mg b.i.d., Day 1
[7] = human, whole blood, oral, 100 mg, MAD 100 mg b.i.d., Day 12
[8] = human, whole blood, oral, 200 mg, MAD 200 mg b.i.d., Day 12
[9] = human, whole blood, oral, 600 mg, MAD 600 mg q.d., Day 1

## C=CC(=O)N(C)CCOc1c(N)ncnc1-c1cc(F)cc(NC(=O)c2ccc(C3CC3)cc2F)c1C [Remibrutinib]
Safety and tolerability; 100 mg MAD cohort, after trauma / vessel puncture, resolved spontaneously
  hematomas: two hematomas
Safety and tolerability; 600 mg MAD group, both had history of repeated epistaxis
  self-limiting epistaxis: Two subjects
Safety and tolerability; FE cohort, 2/12
  headache (most common AE): 16.7%
Safety and tolerability; FE cohort, 7 of 12 subjects
  Subjects with at least 1 AE: 58.3%
Safety and tolerability; FE cohort, fasted condition
  incidence of AEs: 16.7%
Safety and tolerability; FE cohort, fed condition
  incidence of AEs: 50%
Safety and tolerability; Food effect cohort, N = 12
  AE severity: Mild: 7 (58.3) n (%)
  AE severity: Moderate: 1 (8.3) n (%)
  Headache: 2 (16.7) n (%)
  Nasopharyngitis: 1 (8.3) n (%)
  Study drug-related AEs: 3 (25.0) n (%)
  Subjects with at least 1 AE: 7 (58.3) n (%)
Safety and tolerability; MAD cohorts, 5/48
  subjects with AEs suspected to be related to the study drug: 10.4%
Safety and tolerability; MAD cohorts, 24 subjects on remibrutinib
  incidence of AEs (subjects with at least 1 AE): 50.0%
Safety and tolerability; MAD cohorts, all doses, N = 48
  AE severity: Mild: 22 (45.8) n (%)
  AE severity: Moderate: 5 (10.4) n (%)
  AE severity: Severe: 1 (2.1) n (%)
  Headache: 5 (10.4) n (%)
  Nasopharyngitis: 3 (6.3) n (%)
  Study drug-related AEs: 5 (10.4) n (%)
  Subjects with at least 1 AE: 24 (50.0) n (%)
  Toothache: 1 (2.1) n (%)
Safety and tolerability; SAD 100 and 200 mg cohorts
  AEs reported: No AEs
Safety and tolerability; SAD cohorts, 17 subjects on remibrutinib
  Subjects with at least 1 AE: 28.3%
Safety and tolerability; SAD cohorts, all doses, N = 60
  AE severity: Mild: 16 (26.7) n (%)
  AE severity: Moderate: 1 (1.7) n (%)
  Headache: 6 (10.0) n (%)
  Nasopharyngitis: 4 (6.7) n (%)
  Study drug-related AEs: 7 (11.7) n (%)
  Subjects with at least 1 AE: 17 (28.3) n (%)
Safety and tolerability; SAD cohorts, all on remibrutinib, of 80 subjects
  subjects with AEs suspected to be related to the study drug: 7 subjects
Safety and tolerability; all cohorts
  changes in hematology, biochemistry, urinalysis parameters (vital signs, ECG): No clinically significant changes
Safety and tolerability; all doses
  dose-limiting toxicity: without any dose‐limiting toxicity
Safety and tolerability; all doses, listed as remibrutinib
  dose-limiting toxicity: No dose‐limiting toxicity
Safety and tolerability; all evaluated doses, up to 600 mg oral
  tolerability: well‐tolerated
Safety and tolerability; any cohort, overall summary
  SAEs or deaths: No SAEs or deaths
Safety and tolerability; any dose, bruising log and coagulation testing
  risk of bleeding: no increased risk of bleeding
[1]; MAD 100 mg b.i.d., Day 12
  CLss/F: 255 (153) L/h
[1]; MAD 100 mg q.d., Day 12
  CLss/F: 198 (88.7) L/h
[1]; MAD 200 mg b.i.d., Day 12
  CLss/F: 267 (126) L/h
[1]; MAD 400 mg q.d., Day 12
  CLss/F: 366 (150) L/h
[1]; MAD 600 mg q.d., Day 12
  CLss/F: 521 (131) L/h
[1]; MAD cohorts
  dose proportional increases of Cmax and AUC over the full dose range: not observed
  time to steady-state: third day of dosing
[1]; across doses in all MAD cohorts, urine
  direct renal excretion, contribution to total apparent blood clearance: ~ 1%
[1]; human, whole blood, oral, 100 mg, AUC0–12 h, MAD 100 mg b.i.d., Day 12
  AUC(0-t): 496 ng·h/mL
[1]; human, whole blood, oral, 100 mg, AUC0–24 h, MAD 100 mg q.d., Day 12
  AUC(0-t): 485 ng·h/mL
[1]; human, whole blood, oral, 100 mg, AUClast, MAD 100 mg b.i.d., Day 12
  AUC(0-t): 518 ng·h/mL
[1]; [6]
  Cmax: 180 ng/mL
  Tmax: 1.5 h
[1]; [7]
  Cmax: 306 ng/mL
  Tmax: 0.775 h
[1]; human, whole blood, oral, 100 mg, T1/2, MAD 100 mg b.i.d., Day 12
  half-life: 2.84 h
[1]; human, whole blood, oral, 200 mg, AUC0–12 h, MAD 200 mg b.i.d., Day 1
  AUC(0-t): 464 ng·h/mL
[1]; human, whole blood, oral, 200 mg, AUC0–12 h, MAD 200 mg b.i.d., Day 12
  AUC(0-t): 890 ng·h/mL
[1]; human, whole blood, oral, 200 mg, AUClast, MAD 200 mg b.i.d., Day 1
  AUC(0-t): 464 ng·h/mL
[1]; human, whole blood, oral, 200 mg, MAD 200 mg b.i.d., Day 1
  Cmax: 236 ng/mL
[1]; [8]
  Cmax: 347 ng/mL
  Tmax: 0.992 h
[1]; human, whole blood, oral, 200 mg, T1/2, MAD 200 mg b.i.d., Day 12
  half-life: 12.4 h
[1]; human, whole blood, oral, 400 mg, AUC0–24 h, MAD 400 mg q.d., Day 1
  AUC(0-t): 977 ng·h/mL
[1]; human, whole blood, oral, 600 mg, AUC0–24 h, MAD 600 mg q.d., Day 1
  AUC(0-t): 1080 ng·h/mL
[1]; human, whole blood, oral, 600 mg, AUC0–24 h, MAD 600 mg q.d., Day 12
  AUC(0-t): 1230 ng·h/mL
[1]; [9]
  Cmax: 550 ng/mL
  Tmax: 0.75 h
[1]; human, whole blood, oral, mean residence time (MRT), multiple doses (q.d. and b.i.d.), overall statement
  MRT: < 3 h
[1]; multiple doses (q.d. and b.i.d.), overall statement
  mean residence time (MRT): ~ 3 h
[1]; overall statement in discussion
  number of doses to steady state: less than 5 doses
[1]; q.d. and b.i.d. dosing
  accumulation with multiple doses: no pronounced accumulation; also recorded: no marked accumulation
Food effect; 60 mg single dose, standardized high-fat breakfast
  Delay of median Tmax, fed vs fasted: ~ 2 h
Food effect; 60 mg single dose, 90% CI 0.638-1.01
  Cmax geometric mean ratio (fed vs fasted): 0.801
Food effect; 60 mg single dose, 90% CI 1.14-1.47
  AUClast geometric mean ratio (fed vs fasted): 1.30
Food effect; 60 mg, fed vs fasted
  effect of food intake on exposure: no clinically relevant effect
Food effect; human, whole blood, oral, 60 mg, 60 mg single dose, Fasted
  MRT: 2.29 ± 0.72 h
Food effect; human, whole blood, oral, 60 mg, 60 mg single dose, Fed
  MRT: 4.17 ± 1.2 h
Food effect; human, whole blood, oral, 60 mg, Tmax, 60 mg single dose, Fed, median (min-max)
  Tmax: 2.78 h
[2]
  solubility: low solubility
Skin prick test wheal; day 12 predose, >=100 mg q.d.
  skin prick test (SPT) inhibition: Near complete
Skin prick test wheal; doses >=100 mg q.d., across all tests, subjects with atopic diathesis
  average decrease in wheal size (SPT): ~ 3 mm
Basophils [3]; MAD 10 mg q.d., last day of dosing
  trough level inhibition of CD63: 80%
Basophils [3]; MAD 100 mg b.i.d.
  trough inhibition of CD203c: 63%
Basophils [3]; MAD 200 mg b.i.d.
  inhibition of CD203c+ basophils, peak: 81.8%
  trough inhibition of CD203c: 67%
Basophils [3]; MAD 400 mg q.d.
  inhibition of CD203c+ basophils, peak: 84%
Basophils [3]; MAD daily dose >=50 mg, day 1-12 incl. day 12 predose
  inhibition of blood basophil activation (CD63 expression): Near complete; also recorded: Full inhibition
Basophils [3]; SAD 60 mg, after 24 h
  basophil inhibition (CD63 expression): ~90%
Basophils [3]; SAD 200 mg cohort, at 8 h
  inhibition of CD203c basophil activation marker: up to 79.4%
Basophils [3]; SAD, doses >=100 mg
  basophil inhibition (CD63 expression): almost complete inhibition
BTK; MAD, doses >=50 mg, over the measured dosing period, complete = >95%
  BTK occupancy in blood: maintained complete BTK occupancy
BTK; SAD, lowest dose of 0.5 mg
  BTK occupancy in blood: no BTK occupancy
BTK; single dose
  lowest dose showing both complete BTK occupancy and almost complete basophil inhibition: 30 mg
[4]; SAD cohorts
  dose proportionality of Cmax, AUCinf, AUClast over the full dose range: not demonstrated
[4]; human, whole blood, oral
  half-life: 1 to 2 h
[4]; human, whole blood, po
  Tmax: 0.5 to 1.25 h

## C[C@H]1CN(C2COC2)CCN1c1ccc(Nc2cc(-c3ccnc(N4CCn5c(cc6c5CC(C)(C)C6)C4=O)c3CO)cn(C)c2=O)nc1 [fenebrutinib]
Basophils [5]
  duration of more than 90% CD63 inhibition: ≤ 8 h
